Measurements published in ChEMBL document CHEMBL1142565, “Prenylbicyclogermacrane diterpenoids from the formosan soft coral Nephthea pacifica” (2005).
In brackets after ≈: the same amount, converted by molar mass.

Columns and labels:
[1] = system: HT-29; experiment: Cytotoxicity against human HT-29 cells 0.5 to 50 ug/ml; type: functional, cell-based
Outline: (§1)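 Cells tested at three concentrations (50, 5 and 0.5 μg/mL). HT-29 (human colon adenocarcinoma) obtained from ATCC. P-388 (mouse lymphocytic leukemia) line supplied by an outside laboratory. Assay otherwise run per a previously described procedure.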

[2] = system: P388; experiment: Cytotoxicity against mouse P388 cells at 0.5 to 50 ug/ml; type: functional, cell-based; outline: as §1
[3] = system: P388; experiment: Cytotoxicity against mouse P388 cells; type: functional; conditions: read-out: ED50 (the source's name)
Outline: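 P-388 mouse lymphocytic leukemia cells, supplied by an academic laboratory. Test compounds were run at three concentrations (50, 5 and 0.5 μg/mL), following a previously described cytotoxicity procedure.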

| SMILES | Activity [1] | Activity [2] | EC50 [3] [mg/L] |
| --- | --- | --- | --- |
| CC(C)(O)/C=C/C[C@@]1(C)CC[C@]2(C)O[C@H]2CC[C@](C)(O)[C@H]2C[C@@H]21 | Not toxic | Not toxic | – |
| C/C1=C\CC[C@](C)(O)[C@H]2C[C@@H]2[C@@](C)(C/C=C/C(C)(C)O)CC1 | Not toxic | Not toxic | – |
| C=C(C)C(O)CC[C@@]1(C)CC[C@]2(C)O[C@H]2CC[C@](C)(O)[C@H]2C[C@@H]21 (stereo not given in full) | Not toxic | Not toxic | – |
| C=C1CC/C=C(\C)CC[C@](C)(CCC=C(C)C)[C@H]2C[C@H]12 | Not toxic | Not toxic | – |
| CC(C)(/C=C/C[C@@]1(C)CC[C@]2(C)O[C@H]2CC[C@](C)(O)[C@H]2C[C@@H]21)OO [PACIFICIN C] | Not toxic | – | 1.44 (≈ 4.25 µM) |
| CC(=O)O[C@H]1/C=C(\C)CC[C@](C)(C/C=C/C(C)(C)OO)[C@H]2C[C@@H]2[C@@](C)(O)C1 | Not toxic | Not toxic | – |
| CC(C)=CCC[C@@]1(C)CC[C@]2(C)O[C@H]2CC[C@](C)(O)[C@H]2C[C@@H]21 | Not toxic | Not toxic | – |
| C=C1CC/C=C(\C)CC[C@](C)(C/C=C/C(C)(C)O)[C@H]2C[C@H]12 | Not toxic | Not toxic | – |
| C=C(C)C(CC[C@@]1(C)CC/C(C)=C/[C@H](OC(C)=O)C[C@](C)(O)[C@H]2C[C@@H]21)OO (stereo not given in full) [PACIFICIN H] | Not toxic | – | 2.01 (≈ 5.28 µM) |
| C=C(C)C(CC[C@@]1(C)CC[C@]2(C)O[C@H]2CC[C@](C)(O)[C@H]2C[C@@H]21)OO (stereo not given in full) | Not toxic | Not toxic | – |
